Laboratory results as given in PubChem BioAssay AID463145 (The Scripps Research Institute Molecular Screening Center, 2010).
Activity calls are given as the source filed them.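 How the source made its calls: active means FXR activation with a fold change above 2; inactive means the rest.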

Each compound was assayed against Bile acid receptor (Homo sapiens) (UniProt Q96RI1) (assay: activation of FXR ligand-binding domain – cell-based, luciferase luminescence, assay provider, powder samples, selectivity assay for RORA inverse agonist project, late-stage follow-up (AID 463145)). Conditions: HEK293T GAL4-FXR LBD luciferase reporter, 18-24 h; at 10 µM; active compounds read high.
Method in brief: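 Assay system: HEK293T GAL4-FXR LBD luciferase reporter cells; Times: 20 h compound treatment; Technique: luciferase luminescence.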

Sequence of Bile acid receptor (Homo sapiens) (Q96RI1 whole entry, looked up, the tested form may be a part): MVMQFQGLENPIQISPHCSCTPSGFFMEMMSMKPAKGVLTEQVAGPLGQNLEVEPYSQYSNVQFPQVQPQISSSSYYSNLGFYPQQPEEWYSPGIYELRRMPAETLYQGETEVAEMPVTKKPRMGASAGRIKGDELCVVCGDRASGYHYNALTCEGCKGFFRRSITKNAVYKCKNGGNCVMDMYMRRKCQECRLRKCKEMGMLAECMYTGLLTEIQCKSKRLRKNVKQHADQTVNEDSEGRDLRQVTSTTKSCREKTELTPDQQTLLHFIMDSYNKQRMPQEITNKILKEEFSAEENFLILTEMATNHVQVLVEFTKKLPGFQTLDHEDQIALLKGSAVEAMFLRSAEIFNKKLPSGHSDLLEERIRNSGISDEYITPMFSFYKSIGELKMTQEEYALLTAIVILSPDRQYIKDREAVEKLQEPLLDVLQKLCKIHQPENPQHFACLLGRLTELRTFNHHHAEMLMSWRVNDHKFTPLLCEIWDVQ

Fold change, inactive:
O=S(=O)(Nc1ccc(C(O)(C(F)(F)F)C(F)(F)F)cc1)c1cccs1 1.21
O=C(Nc1ccc(C(O)(C(F)(F)F)C(F)(F)F)cc1)c1c(F)cccc1F 1.06
O=C(Nc1ccc(C(O)(C(F)(F)F)C(F)(F)F)cc1)c1ccc(F)cc1F 1.52
O=C(Nc1ccc(C(O)(C(F)(F)F)C(F)(F)F)cc1)c1ccc(F)cc1Cl 1.07
O=C(Nc1ccc(C(O)(C(F)(F)F)C(F)(F)F)cc1)c1ccc(Cl)cc1 1.14
O=C(Nc1ccc(C(O)(C(F)(F)F)C(F)(F)F)cc1)c1ccccc1C(F)(F)F 0.846
